The text below walks through data of PMC2903848 (The FEBS journal, 2010).

Molecules are shown by their SMILES.

For series [1], the system named is PRMT1/NIP45 interaction. In words: HA-PRMT1/FLAG-NIP45 coimmunoprecipitation in 293T cells. It counts as cell-based. To be noted: 293T cells transfected with HA-PRMT1 and FLAG-NIP45; 100μM (Adox 20μM). Summed up:
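293T cells were co-transfected (Fugene HD) with HA-PRMT1 and FLAG-NIP45 vectors, then treated with DMSO, test compound (100μM) or Adox (20μM). Lysates in 100 mM NaCl, 50 mM TRIS pH 7.5, 0.1% TX-100 buffer were immunoprecipitated with anti-HA agarose and blotted for FLAG, then reprobed for HA. FLAG/HA association was quantified versus DMSO; three experiments.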

The target of series [2] is PRMT5 (Homo sapiens, UniProt O14744). The class given is biochemical. To be noted: PRMT5 immunoprecipitated from 293T cells, MBP as substrate. In short, it runs like this: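 PRMT5, or an isotype-control IP, was immunoprecipitated from 293 cell extracts and used in in vitro methylation reactions with MBP substrate at the indicated test compound concentrations. Reaction inputs were checked by immunoblotting with PRMT5 antisera. Representative of at least three independent experiments.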
Sequence of PRMT5 (O14744 whole entry): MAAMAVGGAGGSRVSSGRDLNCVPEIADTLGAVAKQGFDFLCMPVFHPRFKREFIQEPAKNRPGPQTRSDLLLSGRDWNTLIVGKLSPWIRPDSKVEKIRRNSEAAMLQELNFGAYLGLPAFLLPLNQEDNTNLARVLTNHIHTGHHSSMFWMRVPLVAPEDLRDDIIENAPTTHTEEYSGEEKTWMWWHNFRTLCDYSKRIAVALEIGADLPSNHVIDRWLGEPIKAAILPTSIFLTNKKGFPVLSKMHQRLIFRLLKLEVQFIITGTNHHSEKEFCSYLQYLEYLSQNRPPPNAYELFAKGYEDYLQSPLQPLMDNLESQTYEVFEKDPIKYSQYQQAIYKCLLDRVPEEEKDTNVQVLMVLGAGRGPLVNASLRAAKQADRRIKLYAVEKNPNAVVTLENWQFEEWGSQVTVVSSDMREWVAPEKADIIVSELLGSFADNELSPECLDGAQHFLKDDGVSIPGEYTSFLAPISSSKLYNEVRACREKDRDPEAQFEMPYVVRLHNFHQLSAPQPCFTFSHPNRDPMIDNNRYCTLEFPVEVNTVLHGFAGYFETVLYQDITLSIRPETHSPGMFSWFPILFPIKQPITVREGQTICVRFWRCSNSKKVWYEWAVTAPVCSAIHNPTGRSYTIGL
Sequence of PRMT5 (Q9BQA1 whole entry partner): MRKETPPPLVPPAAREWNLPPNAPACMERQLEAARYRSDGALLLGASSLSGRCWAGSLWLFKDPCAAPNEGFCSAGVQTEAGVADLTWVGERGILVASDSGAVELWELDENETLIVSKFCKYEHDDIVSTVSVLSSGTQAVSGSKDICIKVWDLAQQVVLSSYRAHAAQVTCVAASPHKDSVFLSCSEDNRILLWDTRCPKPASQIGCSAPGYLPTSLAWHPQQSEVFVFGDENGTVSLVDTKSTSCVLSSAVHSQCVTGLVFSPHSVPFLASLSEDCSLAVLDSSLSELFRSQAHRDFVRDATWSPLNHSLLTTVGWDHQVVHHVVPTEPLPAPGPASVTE

In series [3] the test system is PRMT1. In words: HA-PRMT1/FLAG-PRMT1 coimmunoprecipitation. The note with it: 100μM during coimmunoprecipitation. In short, it runs like this: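 HA-PRMT1 and FLAG-PRMT1 were expressed in separately transfected 293T cells. Equal volumes of the two lysates were mixed and incubated with DMSO or test compound (100μM) during the anti-HA agarose immunoprecipitation. Blots were probed with anti-FLAG. As a specificity control, IPs from vector-only cells were incubated with FLAG-NIP45 lysates.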

In series [4] the target is PRMT8 (Homo sapiens, UniProt Q9NR22). In words: In vitro methylation of GST-GAR by recombinant GST-PRMT8. The class given is biochemical. To be noted: 30μM compound, GST-GAR substrate. In short, it runs like this: (§1)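 Recombinant GST-PRMT6 or GST-PRMT8 was concentrated on a micron 10 filter and reacted with GST-GAR substrate and [3H]SAM plus 30μM test compound. Reactions were quantified by densitometry. Representative of at least three independent experiments.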
Sequence of PRMT8 (Q9NR22 whole entry, species assumed): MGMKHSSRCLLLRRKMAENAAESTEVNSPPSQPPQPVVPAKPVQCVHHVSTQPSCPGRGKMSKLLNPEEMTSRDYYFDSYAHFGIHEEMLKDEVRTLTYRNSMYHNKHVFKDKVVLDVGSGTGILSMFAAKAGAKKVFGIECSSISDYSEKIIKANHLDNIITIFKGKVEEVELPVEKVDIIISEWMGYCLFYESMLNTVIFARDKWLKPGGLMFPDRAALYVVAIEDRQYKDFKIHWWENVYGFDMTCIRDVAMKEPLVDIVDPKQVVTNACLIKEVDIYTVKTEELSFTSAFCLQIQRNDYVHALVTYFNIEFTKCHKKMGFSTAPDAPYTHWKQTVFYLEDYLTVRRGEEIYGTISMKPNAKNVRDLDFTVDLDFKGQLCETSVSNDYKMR

Series [5] has as its target T1, recombinant human GST-PRMT4 (Homo sapiens, UniProt Q86X55).
T1 sequence (Q86X55 1-608): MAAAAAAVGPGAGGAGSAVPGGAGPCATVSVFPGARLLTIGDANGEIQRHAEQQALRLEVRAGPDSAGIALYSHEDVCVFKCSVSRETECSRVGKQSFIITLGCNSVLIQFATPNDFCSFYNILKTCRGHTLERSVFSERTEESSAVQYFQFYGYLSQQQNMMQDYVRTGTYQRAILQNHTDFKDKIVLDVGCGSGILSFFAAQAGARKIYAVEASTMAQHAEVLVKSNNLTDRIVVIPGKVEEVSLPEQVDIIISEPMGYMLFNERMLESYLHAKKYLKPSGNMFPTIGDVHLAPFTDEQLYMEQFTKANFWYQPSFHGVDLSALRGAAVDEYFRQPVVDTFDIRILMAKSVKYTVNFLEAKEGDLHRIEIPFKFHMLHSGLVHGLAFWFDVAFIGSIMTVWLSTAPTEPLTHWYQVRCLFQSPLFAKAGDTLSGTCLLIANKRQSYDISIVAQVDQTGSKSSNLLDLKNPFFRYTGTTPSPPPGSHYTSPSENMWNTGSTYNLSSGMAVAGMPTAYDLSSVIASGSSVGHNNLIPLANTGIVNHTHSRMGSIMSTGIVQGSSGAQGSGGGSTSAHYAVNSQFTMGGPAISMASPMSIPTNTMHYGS
In words: In vitro methylation of histone 3 by recombinant GST-PRMT4. It counts as biochemical. To be noted: read-out: PRMT4 IC50; recombinant human GST-PRMT4, histone 3 as substrate. In short, it runs like this:
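Recombinant human GST-PRMT4 methylated recombinant histone 3 in the presence of [3H]SAM and increasing concentrations of test compound. Methylation was quantified by densitometry, and IC50 was calculated by linear regression. Representative of at least three independent experiments.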

In series [6] the target is PRMT6 (Homo sapiens, UniProt Q96LA8). In words: In vitro methylation of GST-GAR by recombinant GST-PRMT6. It counts as biochemical. To be noted: 30μM compound, GST-GAR substrate. In short, it runs like this: as §1
Sequence of PRMT6 (Q96LA8 whole entry, species assumed): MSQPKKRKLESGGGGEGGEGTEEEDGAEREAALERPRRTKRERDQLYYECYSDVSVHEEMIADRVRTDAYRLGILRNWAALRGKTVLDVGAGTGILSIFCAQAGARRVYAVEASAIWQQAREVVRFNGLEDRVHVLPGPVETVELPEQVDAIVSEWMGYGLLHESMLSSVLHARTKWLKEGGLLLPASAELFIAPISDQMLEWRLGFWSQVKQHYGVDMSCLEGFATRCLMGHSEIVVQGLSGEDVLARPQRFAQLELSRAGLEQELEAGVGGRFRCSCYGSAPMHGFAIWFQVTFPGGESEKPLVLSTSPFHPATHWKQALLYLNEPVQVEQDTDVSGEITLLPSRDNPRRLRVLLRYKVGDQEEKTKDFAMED
In series [7] the test system is IL-4 promoter (−760 to +68) in Jurkat cells. In words: IL-4 promoter luciferase reporter in Jurkat cells. The class given is cell-based, human. The note with it: 18hrs pretreatment then 6hr PMA/Ionomycin, 100μM (Adox 20μM). Summed up:
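Jurkat cells in RPMI, electroporated (280V, 975μF) with IL-4 promoter luciferase reporter (3μg) plus thymidine kinase-driven Renilla luciferase (10ng) as internal control. Compounds in DMSO, vehicle control DMSO; 18 h pretreatment, then 6 h stimulation with 50 ng/mL PMA plus ionomycin. Dual luciferase read-out, firefly normalised to Renilla. At least three independent experiments.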

Series [8] has as its system recombinant hPRMT1. To be noted: read-out: PRMT1 IC50; reported value using recombinant hPRMT1 and GST-Npl3 as substrate; cited from earlier work.
In series [9] the test system is Th2 cells. In words: Th2 cell IL-4 production by ELISA. It counts as cell-based, mice. The note with it: 100μM. In short, it runs like this:
(§2)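 Balb/c T helper cells isolated by magnetic beads, cultured in RPMI with plate-bound anti-CD3 1μg/mL, anti-CD28 2μg/mL and IL-2. Th1 skewed with rIL-12 5ng/mL and anti-IL-4 10 μg/mL (IFNγ line); Th2 with rIL-4 10 ng/mL and anti-IFNγ 10 μg/mL (IL-4 line). Day-7 cells at 1 × 10^6 cells/mL restimulated with plate-bound anti-CD3 (1μg/mL) for 24 h with compound or DMSO. Supernatant cytokine measured by ELISA; at least three experiments.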

In series [10] the test system is Th1 cells. In words: Th1 cell IFNγ production by ELISA. The note with it: 100μM. It counts as cell-based, mice. Summed up: as §2
Series [11] deals with H3R17 methylation in 293T cells. In words: Cellular H3R17 methylation immunoblot in 293T cells. It counts as cell-based. The note with it: 293T cells over treatment period (data not shown). Summed up: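 293T cells grown in DMEM were treated for 24 hrs with DMSO vehicle, test compound (100μM or 300μM) or Adox (20μM). Histone extracts were immunoblotted with anti-histone 3 dimethylarginine 17 antibody. Methylation was quantified relative to vehicle-treated samples. Toxicity was followed over the treatment period. Three independent experiments.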

The subject of series [12] is T helper cells. In words: Viability of T helper cells. The class given is cell-based. The note with it: T helper cells, 100 μM.
The nature of series [13]: Viability of T helper cells. It counts as cell-based. The note with it: Balb/c, mouse, primary T helper cells.
The test system of series [14] is T helper cells. In words: T helper cell proliferation. The class given is cell-based, mice. The note with it: anti-CD3 stimulated T helper cells, MTS assay.
The target in series [15] is PRMT1 (Rattus norvegicus, UniProt Q63009). In words: UV crosslinking of [3H]SAM to GST-PRMT1. The class given is binding. The note with it: 100μM inhibitor, 20μM [3H]SAM.
Sequence of PRMT1 (Rattus norvegicus, UniProt Q63009) (Q63009 whole entry): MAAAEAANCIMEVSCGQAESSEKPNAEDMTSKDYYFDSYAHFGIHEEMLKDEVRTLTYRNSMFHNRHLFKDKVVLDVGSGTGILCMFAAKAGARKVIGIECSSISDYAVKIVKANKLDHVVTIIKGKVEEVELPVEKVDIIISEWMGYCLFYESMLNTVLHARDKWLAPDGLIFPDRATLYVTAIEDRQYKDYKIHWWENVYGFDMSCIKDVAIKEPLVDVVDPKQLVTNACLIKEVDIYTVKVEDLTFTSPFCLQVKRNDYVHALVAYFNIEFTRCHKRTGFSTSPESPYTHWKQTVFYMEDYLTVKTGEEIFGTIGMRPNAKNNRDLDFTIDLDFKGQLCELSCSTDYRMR

Regarding `O=C(Nc1ccc2c(O)cc(S(=O)(=O)O)cc2c1)Nc1ccc2c(O)cc(S(=O)(=O)O)cc2c1` [AMI-1], the “effect on PRMT1/NIP45 association” value in [1] was “interfered with the NIP45 and PRMT1 interaction”. The “inhibition of PRMT5 activity” value in [2] was “ineffective”. Also, in series [3], the “effect on HA-PRMT1/FLAG-PRMT1 interaction (oligomerization)” value is “did not interfere with the interaction”. In series [4], the “inhibition of GST-GAR methylation by PRMT8” value is “less effective”. In addition, the 50% inhibitory concentration (IC50) in [5] was 170 ± 10.7 µM; in series [8] it was 8.8 µM. Moreover, in [6], the “inhibition of GST-GAR methylation by PRMT6” value is given as “less effective”. Further, the “effect on IL-4 promoter reporter activity” value in series [7] is listed as “decreased promoter activity”. Besides, the “reduction of Th2 IL-4 levels” value in series [9] (anti-CD3 stimulated Th2 cells, ELISA) is on record as “less than 40%”. The “reduction of Th1 IFNγ production” value in series [10] (anti-CD3 stimulated Th1 cells, ELISA) was “less than 40%”.

For the compound `Nc1ncnc2c1ncn2C(C=O)OC(C=O)CO` (centres unmarked) [Adox, adenosine dialdehyde], the “effect on PRMT1/NIP45 association” value in series [1] is reported as “reduced the association”. Besides, the “effect on IL-4 promoter reporter activity” value in series [7] is “greatly diminished”. The cellular toxicity result in series [11] is listed as “no cellular toxicity”.

With `CSC[C@H]1O[C@@H](n2cnc3c(N)ncnc32)[C@H](O)[C@@H]1O` [MTA, methylthioadenosine], in series [12], the “% apoptotic” value amounted to 4.9% and the “% necrotic” value is on record as 4.2%. This compound also came in with a viability at 100 µM in series [13] of 90.9%. Moreover, in series [14], the “effect on T helper cell proliferation” value is given as “inhibited T cell proliferation”. In addition, the “effect on IL-4 production” value in series [9] (Th2 cells) is “diminished”. For the same compound, in series [10] (Th1 cells), the “effect on IFNγ production” value is given as “diminished”.

In the case of `Nc1ncnc2c1ncn2[C@@H]1O[C@H](C[C@@H](N)CC[C@H](N)C(=O)O)[C@@H](O)[C@H]1O` [sinefungin], the “competition for SAM binding to PRMT1” value in series [15] is “competitive with SAM for binding”.
